Screening data as filed in PubChem BioAssay.
PfG6PD inh: PfG6PD (Plasmodium falciparum) enzyme inhibition; PfGluPho enzyme, NADPH resazurin-diaphorase fluorescence; inhibition, % at 20 µM; 0.78% of 350,000 active; AID 504690;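 active means inhibition reaching at least a set limit at 20 µM in the primary screen, cut at about 59% in these data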;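 further: 0% = DMSO wells with substrate and 100% = DMSO wells lacking glucose-6-phosphate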
HKDC1 inh: blocks human hexokinase HKDC1 activity. 0.16% of 340,000 active. inhibition, % at 20 µM. recombinant HKDC1, G6PDH/diaphorase resazurin coupled fluorescence;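 active means inhibition above about 35% when tested at 20 µM, limit read from the data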;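 further: plate controls were DMSO wells with enzyme for no effect and DMSO wells lacking enzyme for full effect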
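Material – in-house recombinant HK5 (HKDC1) enzyme · Quantity – HKDC1 at 5 µg/mL · Buffer or medium – pH 8.0 Tris buffer with 10 mM MgCl2 · Reagent – glucose with 1 mM ATP · Dosing – single 20 µM dose · Times – reaction time 90 min, room temperature, protected from light · Technique – resorufin fluorescence at 613 nm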
ABHD5 PLIN5 PPI: inhibitors of human ABHD5-perilipin-5 interaction; Q00G26+Q8WTS1; Split G. princeps luciferase complementation, luminescence, 4 h; inhibition, % at 4 µM; 0.78% of 360,000 active; AID 602281;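 active means inhibition above the mean inhibition across every tested compound plus 3 SD, cut at about 22% in these data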;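 further: 0% = DMSO only wells and the 100% control is not disclosed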
Target sequence (Q00G26 whole entry, looked up): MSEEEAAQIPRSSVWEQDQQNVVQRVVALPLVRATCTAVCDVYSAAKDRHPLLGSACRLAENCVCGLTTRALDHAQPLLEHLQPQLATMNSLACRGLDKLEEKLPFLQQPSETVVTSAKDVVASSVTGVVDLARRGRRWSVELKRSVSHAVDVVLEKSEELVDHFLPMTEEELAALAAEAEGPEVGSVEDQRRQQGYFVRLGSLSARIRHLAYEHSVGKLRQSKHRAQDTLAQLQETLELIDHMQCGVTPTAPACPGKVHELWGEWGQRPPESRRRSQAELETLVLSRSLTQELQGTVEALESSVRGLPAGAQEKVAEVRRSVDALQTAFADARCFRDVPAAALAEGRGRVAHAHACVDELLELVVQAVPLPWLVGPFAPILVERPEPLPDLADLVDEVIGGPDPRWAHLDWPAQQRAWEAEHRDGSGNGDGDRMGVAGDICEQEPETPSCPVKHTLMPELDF
Target sequence (Q8WTS1 whole entry, looked up): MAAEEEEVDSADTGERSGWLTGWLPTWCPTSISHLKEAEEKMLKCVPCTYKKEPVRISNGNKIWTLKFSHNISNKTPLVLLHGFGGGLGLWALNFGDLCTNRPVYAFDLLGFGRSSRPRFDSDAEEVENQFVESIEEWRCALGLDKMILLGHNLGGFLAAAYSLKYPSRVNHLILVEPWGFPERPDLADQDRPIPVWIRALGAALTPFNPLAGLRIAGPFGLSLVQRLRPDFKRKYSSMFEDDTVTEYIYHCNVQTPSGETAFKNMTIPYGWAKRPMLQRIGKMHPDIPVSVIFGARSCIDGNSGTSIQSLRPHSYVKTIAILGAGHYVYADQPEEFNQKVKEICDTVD
Exocytosis inh: blocks lytic granule exocytosis; TALL-104 LAMP-1 surface exposure, flow cytometry; cells stimulated with thapsigargin and PMA; 0.66% of 360,000 active; inhibition, % at 10 µM;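 active means inhibition above about 55%, limit read from the data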
An asterisk follows results filed as active; ? = inconclusive; . = not tested or not shown; ! = not confirmed by another sample. Compounds with a hit are over-represented: about 2.2% of the library has one in this group of screens.

SMILES	PfG6PD inh	HKDC1 inh	ABHD5 PLIN5 PPI	Exocytosis inh
C[C@@H](NCCCn1cnc2c(OCc3ccccc3)ncnc21)c1cccc2ccccc12	0	-1	5	24
COc1ccc(S(=O)(=O)NC(=O)C2(C)CCN2C(=O)c2cccc(F)c2)cc1 (configuration not stated)	.	.	-7	4
COc1ccc(C=CC(=O)c2c(OC)cc(OC)c(OC)c2O)cc1	-1	16	23*	-3
Cc1[nH]c(=O)c(C(=O)/C=C/c2ccccc2F)c2c1CCCC2	25	20	51*	0
Cc1cc(=O)oc2cc(NC(=O)Cc3ccccc3[N+](=O)[O-])ccc12	14	-6	7	-11
Cc1c(/C=N/Nc2nc3ccccc3[nH]2)c2ccccc2n1C	44	-12	13	85*
CCC(C)NC(=O)c1c(N)n(/N=C/c2ccccn2)c2nc3ccccc3nc12 (configuration not stated)	2	13	-1	56*
Cc1ccc(Nc2nc(N/N=C/c3c[nH]c4ccccc34)nc(N3CCOCC3)n2)cc1	22	-5	1	63*
CC(=O)Oc1ccc(/C=N/NC(=O)c2ccc(N(C)S(=O)(=O)c3ccccc3)cc2)cc1	7	2	-3	94*
NC(=O)CC(NC(=O)Cc1ccc(Br)cc1)c1ccc(N2CCC(Cc3ccccc3)CC2)c([N+](=O)[O-])c1 (configuration not stated)	-14	-9	-1	36
Cc1ccc(Cl)cc1N1CCN(C(=O)CCS(=O)(=O)c2ccc3c(c2)NC(=O)CO3)CC1	12	-1	-1	2
COc1cc(/C=C2\SC(=O)N(CCN)C2=O)ccc1OS(=O)(=O)c1cc(C)ccc1C	10	15	13	73*
CCOc1ccc(N(CC(=O)N2CCCCCC2)S(C)(=O)=O)cc1	6	-2	-6	9
CC1=C(C(=O)N(C(C)C)C(C)C)CC(CC(=O)NC2CCCC2)C(=O)N1Cc1ccc(F)cc1 (configuration not stated)	.	.	-4	4
CCOc1ccc(NC(=S)N(CCOC)C(C)c2ccco2)cc1 (configuration not stated)	1	12	-9	-3
CC(C)n1c(=O)[nH][nH]c1=S	75*	-2	-13	-6
CCCCn1c(=O)[nH]c(=O)c2c1nc(-c1cc3c(cc1Br)OCO3)n2C	9	3	-2	-1
CCS(=O)(=O)N1CCC(C(=O)Nc2ccc3c(c2)CCC3)CC1	9	-5	-7	3
CCCN1CCC(NC(=S)Nc2ccc([N+](=O)[O-])cc2)CC1	5	-4	-1	86*
OCCOCCN1CCN(C2=Nc3ccccc3Sc3ccccc32)CC1	-4	-8	23*!	-4
O=[N+]([O-])c1cc2c(cc1C=Nc1ccccc1)OCO2	87*	17	-9	13
C[N+](C)(C)CC(=O)N1CCN(c2ccc3ccccc3n2)CC1	-5	2	2	8
Cn1ncc(Cl)c1C(=O)N1CCN(C(=O)c2ccco2)CC1	3	-11	-8	-2
Cc1cc(C)nc(N2CCCC(C(=O)NNC(=O)c3ccncc3)C2)n1 (configuration not stated)	-2	-2	2	-3
CCCCCCCCCCOC(=O)Cn1c(COc2ccccc2OC)[n+](C)c2ccccc21	10	-1	14	89*
SMILES	PfG6PD inh	HKDC1 inh	ABHD5 PLIN5 PPI	Exocytosis inh
Cc1cc(=O)oc2c(C(=O)/C=C/c3ccccc3)c(O)ccc12	-1	-2	8	5
COc1cccc(/C=N/NC(=S)NCCc2ccccc2)c1	18	1	-8	58*
Oc1ccc2ccccc2c1/C=N/Nc1ccccc1	31	21	-9	7
Fc1ccc(-[n+]2nc(Nc3ccccc3)sc2-c2c(Cl)cccc2Cl)cc1	64*	2	-2	3
COc1cc(OC)cc(C(=O)NNC(=O)C2CCCC2)c1	1	4	1	-8
CC(C)c1ccc(NC(=O)N2CCc3ccccc3C2)cc1	51	-1	4	-1
Cc1ccn(CCC(=O)NC2CC(C)(C)Cc3c2cnn3-c2ccccc2C)n1 (configuration not stated)	-8	-7	-10	3
CCOc1ccc(-c2c(C(=O)N/N=C/C3CC=CCC3)nnn2-c2nonc2N)cc1 (configuration not stated)	-1	-1	0	-1
Oc1ccccc1CNCC12CC3CC(CC(C3)C1)C2	6	-2	3	47
COc1cccc(CNc2nc3cc(-c4ccccc4)sc3c(=O)n2C)c1	.	.	-1	?
Nc1nc2c(Br)ccc(Br)c2cc1C(=O)NCc1cccc2ccccc12	.	.	-14	-8
C=C1CC(COc2ccc3c(C)c(Cl)c(=O)oc3c2)(c2ccccc2)OC1=O (configuration not stated)	28	15	62*	3
COc1ccc(/C=C/c2nc(-c3ccccc3O)n[nH]2)cc1OC	-8	0	-1	65*
CC1OC2CC(=O)OC2C2=C1C(=O)c1c(O)cccc1C2=O (configuration not stated)	.	.	101*	86*
COCCn1c(N)c(N(Cc2ccccc2)C(=O)c2oc3ccccc3c2C)c(=O)[nH]c1=O	-8	-3	-6	2
COc1ccc(/C=C(\NC(=O)/C=C/c2ccco2)C(=O)NCCc2nc3ccccc3[nH]2)cc1	10	-6	23*	21
O=C(CCCn1cc([N+](=O)[O-])cn1)NCc1ccccc1	-4	-6	1	2
O=C(Cn1c2[n+](c3ccc(C(F)(F)F)cc31)CCCCC2)Nc1ccc(Br)cc1	-11	-7	96*	1
COc1ccc(CC(CC(=O)O)C(=O)NCc2ccccc2)cc1 (configuration not stated)	-5	-10	3	-1
CC1(C)CC(=O)C=C(c2ccc(-c3ccc4[nH]ccc4c3)cc2)C1=O	18	.	4	70*
O=c1c2ccccc2oc2cc(C#Cc3ccccn3)ccc12	2	-3	1	26
Cc1ccccc1C(=O)c1cccn1CC(=O)NCCCN1CCc2ccccc2C1	7	-3	4	0
COC1(OC)C(/C=C/c2ccc(C)cc2)C(C#N)(C#N)C1(OC)OC (configuration not stated)	3	4	22*	-1
N=c1c(S(=O)(=O)c2ccc(Br)cc2)cc2c(=O)n3ccccc3nc2n1Cc1ccco1	21	11	34*	0
N=c1n(CC(=O)c2ccc([N+](=O)[O-])cc2)c2ccccc2n1Cc1ccc(Cl)cc1	50	4	-1	4
COc1cc(/C=N/NC(=O)C(=O)/C=C2\NC(C)(C)Cc3ccccc32)ccc1O	46	-5	-1	5
COc1ccc(OC)c(N)c1	62*	17	0	0
NN(Cc1ccccc1)C(=S)Nc1ccc(Cl)c(Cl)c1	16	-2	-7	61*
CCC(=O)N(CC)C1=C(O)c2ccccc2C(=O)C1=O	46	25	-33	92*
COCC(=O)N1CCC(n2nccc2NC(=O)c2ccccc2OC)CC1	-10	1	4	1
